# XiGFP reactiv: X-chromosome reactivation activator; XiGFP mouse fibroblasts, % GFP-positive cells imaging, 3 d; cells co-treated with 5-aza-dC sensitizer; scaled so ellipticine positive control = 100%; activation, % at 7.58 µM; actives 0.055% (n = 360,000); AID 743238;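 active = mean normalized replicate activation at least 10% and every replicate at or above 10%; inconclusive = only one of the two criteria met; inactive = mean below 10% and not all replicates reach 10%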;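 also: 0% = median of on-plate neutral control wells and 100% = ellipticine 6 µM median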
#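 Material: XiGFP fibroblasts, SV40-immortalized; Buffer or medium: DMEM containing 5-aza-dC; Compound dosing: single point; Times: 3 days compound exposure.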
# NSD2 HMT inh: NSD2 (human) methyltransferase inhibition; O96028; NSD2 peptide methylation, AlphaScreen, 120 min; inhibition, % at 12.5 µM; actives 0.54% (n = 310,000); AID 743445; in the data active = inhibition above about 50%
# ARNT-TACC3 inh: disrupts binding between human ARNT and TACC3. AlphaScreen His-ARNT PAS-B/GST-TACC3 binding, luminescence; TACC3 fragment carries E629A point mutation. actives 0.66% (n = 390,000). AID 623870. inhibition, % at 9.99 µM;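 active = mean inhibition of replicates at least 50% and at least half of replicates each reaching 50%; inconclusive = half or more replicates reach 50% but mean below 50%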;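 also: 0% = complete ARNT plus TACC3 wells and 100% = ARNT alone without TACC3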
# sPLA2-III inh: Blocks human group III sPLA2 activity | Q9NZ20 | QFRET BODIPY PC-A2 liposome hydrolysis, fluorescence | inhibition, % at 12.2 µM | actives 0.56% (n = 370,000) | AID 743126;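 active = inhibition above mean plus 3 SD of compounds lying within the high and low control bounds, cut at about 19% in these data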;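 also: 0% = median of test compound wells and 100% = no enzyme DMSO wells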
# SR-BI DiI-HDL act: activators of SR-BI mediated HDL lipid uptake; CHO ldlA[mSR-BI] cells, DiI-HDL uptake fluorescence, 3 h; 100 = double the neutral-control signal; activation, % at 12.5 µM; actives 0.096% (n = 320,000); AID 504775;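 active = mean replicate activation of at least 60% and every replicate at or above 60%; inconclusive = mean or all-replicate condition met, but not both; inactive = mean below 60% and not all replicates reaching 60%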;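 also: 0% = median plate neutral-control signal and 100% = twice that signal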
#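 system = CHO ldlA[mSR-BI] cells, LDL receptor-null, SR-BI overexpressing | medium = Ham's F12 with 0.5% BSA, HEPES 25 mM, pH 7.4 | probe or stimulus = DiI-HDL 10 µg/mL | compound dosing = single-point compound dose | incubation = compound exposure 3 h, 37 °C | technique = DiI fluorescence, bottom read | read-out = cell-associated DiI fluorescence as measure of HDL uptake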
# SR-BI HDL uptake: mouse SR-BI HDL lipid transfer inhibition; ldlA[mSR-BI] CHO cells, DiI-HDL uptake fluorescence, 3 h; inhibition, % at 12.5 µM; actives 0.96% (n = 320,000);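 active = mean replicate inhibition of at least 70% and a set share of replicates each scoring 70 or more; inconclusive = meets just one of the two criteria; inactive = fails both criteria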;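 also: 0% = median of neutral control wells and 100% = median of positive control wells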
# DiI quencher: counter-screen for SR-BI lipid transfer inhibitors: DiI fluorescence quenchers; cell-free DiI-HDL fluorescence quenching, 30 min; shares compounds with SR-BI HDL uptake; AID 540326; AC50, µM (highest dose often 35 µM), without a hit: at the highest dose activity change, negative = quenching; actives 20% (n = 470);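 active = quenching, a falling signal, with AC50 below a set limit tied to the top valid dose, actives reach about 32 µM in these data; inconclusive = no clear call, values can overlap the other calls; inactive = rising signal, and the rest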
# Numbers without * were called inactive; ? = inconclusive; . = no result given. Rows were chosen to be rich in hits. Some 2% of all compounds tested hit in one or more screens of this group.
SMILES,XiGFP reactiv,NSD2 HMT inh,ARNT-TACC3 inh,sPLA2-III inh,SR-BI DiI-HDL act,SR-BI HDL uptake,DiI quencher
c1ccc(OCCSc2nc3ccccc3[nH]2)cc1,.,-5.8,-4.8,-8.1,13.9,-13.9,.
Oc1[nH]c2ccccc2c1N=Nc1nc(Nc2ccccc2)nc(N2CCOCC2)n1,-0.1,6.3,-5.0,-4.3,.,.,.
CCCc1c(C(=O)N/N=C(\C)c2ccccc2O)nnn1-c1nonc1N,0.0,0.0,.,15.5,.,.,.
C[C@@H]1CCCCO[C@H](CN(C)C(=O)Nc2ccc3c(c2)OCO3)[C@H](C)CN([C@@H](C)CO)C(=O)c2cc(NS(=O)(=O)c3ccccc3)ccc2O1,0.1,.,13.0,.,.,.,.
CCOC(=O)CC(NS(=O)(=O)c1ccc(OC)c(OC)c1)c1cccc([N+](=O)[O-])c1 (configuration not stated),-0.1,0.5,-25.7,-5.2,8.9,-8.9,.
COc1ccc(C(=O)N2CCC(C(=O)Nc3ccc(OC)c(OC)c3)CC2)cc1,.,0.8,-4.3,-0.2,-18.0,18.0,.
O=C(c1ccc(N2CCOCC2)c([N+](=O)[O-])c1)N1CCCCC1,0.1,-4.6,2.8,1.8,14.9,-14.9,.
Cc1ccccc1-c1ccc(/C=C2/SC(N3CCOCC3)=NC2=O)o1,-0.1,-2.5,0.5,8.0,-3.2,3.2,.
CNC[C@@H]1Oc2c(NS(=O)(=O)c3cccs3)cccc2C(=O)N([C@H](C)CO)C[C@@H]1C,0.0,.,-1.4,.,.,.,.
NC(c1ccccc1)c1cccs1 (configuration not stated),0.1,1.4,.,12.4,.,.,.
CCOC(=O)N1CCN(C(=O)c2ccc3c(c2)N(C)C(=O)/C(=C\c2ccc(OCC)c(OC)c2)S3)CC1,0.3,.,10.0,-21.7,-55.7,55.7,.
COc1cc2c(C#CCCCO)c(-c3ccsc3)oc(=O)c2cc1OC,0.1,.,0.0,-2.9,-73.5,?,-2.8%
CON=C(C(=O)NC1C(=O)N2C(C(=O)O)=C(CSc3nc(=O)c(=O)[nH]n3C)CSC12)c1csc(N)n1 (configuration not stated),0.1,.,12.4,1.3,5.2,-5.2,.
Oc1ccc(/C=C/c2nc(-c3ccccc3O)n(-c3ccccc3)n2)cc1,.,1.1,4.5,-45.3,-74.3,74.3*,20.2µM*
COc1ccc(C2/C=C\CN(S(=O)(=O)c3ccc(C)cc3)CC(=O)N2Cc2ccc(F)cc2)cc1 (configuration not stated),0.0,.,1.3,-7.6,-85.8,85.8*,-6.5%
COc1ccc(C2/C=C\CN(S(=O)(=O)c3ccc(C)cc3)CC(=O)N2Cc2cccc(F)c2)cc1 (configuration not stated),0.0,.,11.4,-8.5,-80.5,80.5*,-0.5%
COc1ccc(NC(=O)C2CCN(C(=O)c3ccc(OC)cc3)CC2)cc1,.,.,6.1,5.2,-114.9,114.9*,0.1%
CCOc1ccccc1/C=C/c1onc(C)c1S(=O)(=O)N1CCC(C(=O)NC(C)(C)C)CC1,0.0,-0.3,0.0,-11.7,-84.4,84.4*,4.2%
O=C(N/N=C/c1cc2c(cc1Br)OCO2)c1cccnc1,0.0,-1.4,.,-3.1,-30.1,30.1,.
CCc1sc(N2C(=O)C3C4CCC(C4=C(C)C)C3C2=O)nc1-c1ccccc1 (configuration not stated),.,-0.8,-16.8,-4.0,-84.1,84.1*,2.3%
CCC1CN(C(=O)N2CCC(C(=O)NCc3ccccc3OC)CC2)c2cc(C)ccc2O1 (configuration not stated),0.3,-3.6,-6.6,-3.0,-80.5,80.5*,-4.6%
O=C(Nc1cccc(C(F)(F)F)c1)C1(c2ccccc2)CC1,.,-3.0,.,5.2,-1.7,1.7,.
CC(C)C(=O)Nc1nc(-c2ccc3c(c2)CCN3C(=O)C2CC2)cs1,0.2,1.9,-7.2,-2.0,-88.8,88.8*,-8.4%
CC(Sc1nnc(-c2ccc(Cl)cc2)n1N)C(=O)NCC1CCCO1 (configuration not stated),0.1,-2.2,.,7.0,1.5,-1.5,.

# High-throughput results from PubChem BioAssay.
